Results collected from several papers.
Lines come from different studies, so protocols differ.
AMY2: Pancreatic alpha-amylase (AMY2, Sus scrofa, UniProt P00690)
SIRT2: NAD-dependent protein deacetylase sirtuin-2 (SIRT2, Homo sapiens, UniProt Q8IXJ6)
HSD11B2: 11-beta-hydroxysteroid dehydrogenase type 2 (HSD11B2, Homo sapiens, UniProt P80365)
Maoa: Amine oxidase [flavin-containing] A (Maoa, Rattus norvegicus, UniProt P21396)

Compound | target | effect on | action | technique | tested at | setting | inhibition [%]
COc1cc(C=Cc2cc(-c3ccccc3)nc(O)n2)ccc1O | AMY2 | enzyme activity | inhibitor | absorbance | 1.25 µg/mL |  | 58.1
CC(=S)NCCCC[C@H](NC(=O)OCc1ccccc1)C(=O)N[C@@H](Cc1c[nH]c2ccccc12)C(=O)N[C@@H](CCCCN)C(N)=O | SIRT2 | enzyme activity | inhibitor |  | 1 µM |  | 36
CCN(O)N=Nc1ccc(S(=O)(=O)Nc2nccs2)cc1 | AMY2 | enzyme activity | inhibitor |  | 300 µg/mL |  | 63.2
CN(C)CCCN1c2ccccc2Sc2ccc(Cl)cc21 | HSD11B2 | enzyme activity | inhibitor |  | 20 µM | lysate | < 40
Cn1c(CNC(=S)NCCCC[C@H](NS(=O)(=O)c2cccc(F)c2)C(=O)N[C@@H](Cc2c[nH]c3ccccc23)C(=O)NC2CCC2)n[nH]c1=S | SIRT2 | enzyme activity | inhibitor |  | 30 µM |  | 43
CC(=S)NCCCC[C@H](NC(=O)OCc1ccccc1)C(=O)N[C@@H](Cc1c[nH]c2ccccc12)C(=O)N[C@@H](CCC(=O)O)C(N)=O | SIRT2 | enzyme activity | inhibitor |  | 10 µM |  | 39
CCCCCCCCCCC[C@@H](C[C@@H]1OC(=O)[C@H]1CCCCCC)OC(=O)[C@H](CC(C)C)NC=O | Pancreatic triacylglycerol lipase (PNLIP, Sus scrofa, UniProt P00591) | enzyme activity | inhibitor | absorbance | 50 µg/mL |  | 92.2
Oc1cccc(Nc2nc(-c3ccc(F)cc3F)cs2)c1 | Maoa | cell-free assay |  |  | 10 µM |  | 14.4
C[C@H]1O[C@H](O[C@H]2[C@H](O)[C@@H](O)[C@@H](O[C@H]3[C@H](O)[C@@H](O)C(O)O[C@@H]3CO)O[C@@H]2CO)[C@H](O)[C@@H](O)[C@@H]1N[C@H]1C=C(CO)[C@@H](O)[C@H](O)[C@H]1O (stereo partly drawn) | AMY2 | enzyme activity | inhibitor |  | 30 µg/mL |  | 32.1
CC/C(=N\NC(=O)NCc1cccc(O)c1)c1ccc(O)c(C)c1O | Fibroblast growth factor receptor 3 (FGFR3, Homo sapiens, UniProt P22607, V555M) | enzyme activity | inhibitor |  | 0.1 µM |  | 0.7
O=C(O)CN1CCN(CC(=O)O)CCN(CC(=O)O)CC1 | Hydroxyacylglutathione hydrolase, mitochondrial (Homo sapiens, UniProt Q16775) | cell-free assay |  |  | 500 µM |  | 5.98
CCC(C)(C)C(=O)O[C@H]1C[C@@H](C)C=C2C=C[C@H](C)[C@H](CC[C@@H]3C[C@@H](O)CC(=O)O3)[C@H]21 | HSD11B2 | enzyme activity | inhibitor |  | 20 µM | lysate | < 40
CN(O)N=Nc1ccc(S(=O)(=O)Nc2nccs2)cc1 | AMY2 | enzyme activity | inhibitor |  | 60 µg/mL |  | 26.3
O=C(NC1CCC1)[C@H](Cc1c[nH]c2ccccc12)NC(=O)[C@H](CCCCNC(=S)NCc1cc(O)no1)NS(=O)(=O)c1cccc(F)c1 | SIRT2 | enzyme activity | inhibitor |  | 30 µM |  | 13
C=C(CC)C(=O)c1ccc(OCC(=O)O)c(Cl)c1Cl | HSD11B2 | enzyme activity | inhibitor |  | 20 µM | lysate | < 40
CCCCCCCCCCCCNC(=O)CCCCC[C@H](NC(=O)OCc1ccccc1)C(=O)N[C@@H](Cc1c[nH]c2ccccc12)C(=O)NC(C)C | SIRT2 | enzyme activity | inhibitor |  | 100 µM |  | 29
COc1cc(C=CC(=O)CC(c2ccc([N+](=O)[O-])cc2)n2ccnc2)ccc1O (stereo not drawn) | AMY2 | enzyme activity | inhibitor | absorbance | 10 µg/mL |  | 87.6
O=C(c1ccc(Cl)cc1)N(Cc1ccccc1)C1CCCCC1 | Maoa | cell-free assay |  |  | 10 µM |  | 5.1
COc1cc(C=CC(=O)CC(c2ccc(N(C)C)cc2)n2ccnc2)ccc1O (stereo not drawn) | AMY2 | enzyme activity | inhibitor | absorbance | 5 µg/mL |  | 77
Cc1ccc(N(O)N=Nc2ccc(S(=O)(=O)Nc3onc(C)c3C)cc2)cc1 | AMY2 | enzyme activity | inhibitor |  | 180 µg/mL |  | 42.1
CCCCCCCCCCCCCC(=O)NNCCC[C@H](NC(=O)OCc1ccccc1)C(=O)N[C@@H](Cc1c[nH]c2ccccc12)C(=O)NC(C)C | SIRT2 | enzyme activity | inhibitor |  | 100 µM |  | 19
Cc1cc(NS(=O)(=O)c2ccc(N=NN(O)c3ccccc3)cc2)no1 | AMY2 | enzyme activity | inhibitor |  | 180 µg/mL |  | 52.6
CC(=S)NCCCC[C@H](NC(=O)OCc1ccccc1)C(=O)N[C@@H](Cc1c[nH]c2ccccc12)C(=O)N[C@@H](CC(N)=O)C(N)=O | SIRT2 | enzyme activity | inhibitor |  | 1 µM |  | 26
COc1cc(NC(C)=O)c(Cl)cc1C(=O)Nc1nccs1 | Maoa | cell-free assay |  |  | 10 µM |  | 14.4
Cc1cccc(N(O)N=Nc2ccc(S(=O)(=O)Nc3onc(C)c3C)cc2)c1 | AMY2 | enzyme activity | inhibitor |  | 180 µg/mL |  | 36.8
O=C(NC1CCC1)[C@H](Cc1c[nH]c2ccccc12)NC(=O)[C@H](CCCCNC(=S)NCc1n[nH]c(=S)o1)NS(=O)(=O)c1cccc(F)c1 | SIRT2 | enzyme activity | inhibitor |  | 30 µM |  | 11
Cc1ccc(N(O)N=Nc2ccc(S(=O)(=O)Nc3cc(C)on3)cc2)cc1 | AMY2 | enzyme activity | inhibitor |  | 240 µg/mL |  | 68.4
COc1cc(C=Cc2cc(-c3ccc(N(C)C)cc3)nc(O)n2)ccc1O | AMY2 | enzyme activity | inhibitor | absorbance | 2.5 µg/mL |  | 60
CCCN(O)N=Nc1ccc(S(=O)(=O)Nc2cc(C)on2)cc1 | AMY2 | enzyme activity | inhibitor |  | 120 µg/mL |  | 31.6
CN1CC(Oc2cnc(C#N)cc2-c2ccn3nc(NC(=O)C4CC4)cc3c2)C1 | Receptor-interacting serine/threonine-protein kinase 1 (RIPK1, Homo sapiens, UniProt Q13546) | enzyme activity | inhibitor |  | 1 µM |  | -4
